Source: ChEMBL document CHEMBL3784986, “Discovery and Characterization of Biased Allosteric Agonists of the Chemokine Receptor CXCR3” (J Med Chem, 2016)
The source made the active and inactive calls. No cut-off for these calls is given here.

Assays:
[1] = target: T1, C-X-C chemokine receptor type 3 (Homo sapiens) (UniProt P49682); test: Displacement of [125I]CXCL11 from human CXCR3 isoform 1 expressed in African green monkey COS7 cells after 3 hrs by liquid scintillation counting method; assay type: cell-based; settings: COS-7
T1 sequence (whole entry): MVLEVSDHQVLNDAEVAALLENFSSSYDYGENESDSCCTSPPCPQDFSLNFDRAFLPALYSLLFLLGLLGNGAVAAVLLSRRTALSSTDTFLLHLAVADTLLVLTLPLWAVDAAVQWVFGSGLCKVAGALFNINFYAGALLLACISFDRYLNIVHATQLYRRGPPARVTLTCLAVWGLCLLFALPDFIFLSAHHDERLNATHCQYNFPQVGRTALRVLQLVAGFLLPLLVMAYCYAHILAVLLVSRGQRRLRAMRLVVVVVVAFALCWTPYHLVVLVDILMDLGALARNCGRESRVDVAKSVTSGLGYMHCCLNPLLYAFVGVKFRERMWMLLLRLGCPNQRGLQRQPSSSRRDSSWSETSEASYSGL
Summary of the method: (§1)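 Cells washed in 50 mM HEPES/5 g/L BSA and chilled 15 min at 4 °C. Ligands added, then 10-15 pM [125I]CXCL11 (Chloramine-T labelled, HPLC-purified). Incubation 3 h at 4 °C, washes, bound radioactivity read by liquid scintillation.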

[2] = target: T1, C-X-C chemokine receptor type 3 (Homo sapiens); test: Inhibition of CXCL10-mediated activation of human CXCR3 expressed in HEK cells; assay type: cell-based; settings: HEK293
[3] = target: T1, C-X-C chemokine receptor type 3 (Homo sapiens); test: Inhibition of CXCL11-mediated activation of human CXCR3 expressed in HEK cells; assay type: cell-based; settings: HEK293
[4] = target: T1, C-X-C chemokine receptor type 3 (Homo sapiens); test: Displacement of [125I]CXCL11 from human CXCR3 isoform 1 expressed in African green monkey COS7 cells at 1 uM after 3 hrs by liquid scintillation counting method; assay type: cell-based; settings: COS-7; summary of the method: as §1
[5] = target: T1, C-X-C chemokine receptor type 3 (Homo sapiens); test: Induction of C-terminal eGFP-tagged CXCR3 (unknown origin) internalization expressed in HEK293T cells at 1 to 10 uM after 60 mins by scanning laser confocal microscopy; assay type: cell-based; settings: HEK-293T
Summary of the method: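 HEK293T cells transiently transfected with C-terminally eGFP-tagged CXCR3, moved to poly-L-lysine coverslips at 24 h. Two days post-transfection, treated 60 min at 37 °C with compound (10 µM and 1 µM) or 100 nM CXCL11. Fixed in 4% paraformaldehyde and imaged by confocal laser scanning microscopy.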

[6] = target: T1, C-X-C chemokine receptor type 3 (Homo sapiens); test: Positive allosteric modulation of human CXCR3 expressed in HEK293T cell membranes after 30 mins by [35S]GTPgammaS incorporation assay relative to CXCL11; assay type: functional; settings: HEK-293T
Summary of the method: (§2)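 Membranes from HEK293 cells stably expressing CXCR3 (30 µg/mL protein) in 20 mM HEPES, 10 mM MgCl2, 100 mM NaCl, 100 mg/L saponin, pH 7.4. Compound plus 1 µM GDP preincubated 30 min at 37 °C, then 0.10 nM [35S]GTPγS added for 30 min at 37 °C. Filtered on GF/B and counted. Efficacy expressed as % of CXCL11. Three experiments in triplicate, pEC50 by nonlinear regression.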

[7] = target: T1, C-X-C chemokine receptor type 3 (Homo sapiens); test: Positive allosteric modulation of ProLink1-tagged wild type CXCR3 (unknown origin) expressed in HEK293T cells assessed as beta-arrestin-2 recruitment incubated for 4 hrs by chemiluminescence-based microplate reader method relative to CXCL11; assay type: cell-based; settings: HEK-293T
Summary of the method: (§3)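 HEK293 cells stably expressing β-gal enzyme acceptor, transiently transfected with PK1- or PK2-tagged wild-type CXCR3, 2000 cells/well, grown overnight at 37 °C. Compounds or CXCL11 in PBS pH 7.4 with 0.20% BSA added for 4 h. Detection mix 60 min at room temperature, then chemiluminescence read. Efficacy expressed as % of CXCL11 effect. Two to three experiments in triplicate.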

[8] = Cytotoxicity against HEK293T cells expressing CXCR3 at 10 uM incubated overnight by ApoTox-Glo Triplex assay; assay type: cell-based; settings: human, hek-293t
Summary of the method: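 10,000 HEK293T cells stably expressing CXCR3 incubated overnight with compound at 10 µM. ApoTox-Glo triplex. Viability read by fluorescence at 400Ex/505Em (GF-AFC) and cytotoxicity at 485Ex/520Em (bis-AAF-R110), each after a 30 min reagent step. Caspase-3/7 luminescence then read after a further 30 min.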

[9] = target: T1, C-X-C chemokine receptor type 3 (Homo sapiens); test: Positive allosteric modulation of CXCR3 (unknown origin) expressed in HEK293 cells assessed as induction of cell migration at 100 nM after 5 hrs by transwell migration assay relative to control; assay type: cell-based
Summary of the method: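 HEK293 cells transiently transfected with CXCR3 by calcium phosphate, used 48 h later, serum-starved. Compound placed in lower (source) chamber in 0.2% serum DMEM. Cells (1 × 10^5/well) in upper chamber, 5 h migration at 37 °C. Crystal-violet-stained migrated cells counted in 5 predefined areas and compared with buffer control.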

[10] = target: T1, C-X-C chemokine receptor type 3 (Homo sapiens); test: Antagonist activity at CXCR3 (unknown origin) expressed in HEK293 cells assessed as inhibition of CXCL11-mediated cell migration after 5 hrs by transwell migration assay; assay type: cell-based
Summary of the method: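 CXCR3-transfected HEK293 cells (calcium phosphate, used 48 h post-transfection), serum-starved, pre-incubated 15 min with compound. Compound present in both upper chamber (1 × 10^5 cells/well, 0.2% serum DMEM) and lower chamber containing CXCL11. Migration 5 h at 37 °C. Migrated cells fixed in 3.7% formaldehyde, stained with crystal violet, counted in 5 predefined areas.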

[11] = target: T1, C-X-C chemokine receptor type 3 (Homo sapiens); test: Positive allosteric modulation of ProLink1-tagged wild type CXCR3 (unknown origin) expressed in HEK293T cells assessed as beta-arrestin-2 recruitment incubated for 4 hrs by chemiluminescence-based microplate reader method; assay type: cell-based; settings: HEK-293T; summary of the method: as §3
[12] = target: T1, C-X-C chemokine receptor type 3 (Homo sapiens); test: Positive allosteric modulation of ProLink1-tagged wild type CXCR3 (unknown origin) expressed in HEK293T cells assessed as beta-arrestin-2 recruitment at 10 uM incubated for 4 hrs by chemiluminescence-based microplate reader method; assay type: cell-based; settings: HEK-293T; summary of the method: as §3
[13] = target: T1, C-X-C chemokine receptor type 3 (Homo sapiens); test: Positive allosteric modulation of human CXCR3 expressed in HEK293T cell membranes after 30 mins by [35S]GTPgammaS incorporation assay; assay type: functional; settings: HEK-293T; summary of the method: as §2
[14] = target: T1, C-X-C chemokine receptor type 3 (Homo sapiens); test: Induction of FLAG-tagged CXCR3 (unknown origin) internalization expressed in HEK293T cells at 10 uM after 60 mins by ELISA; assay type: cell-based; settings: HEK-293T
Summary of the method: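 FLAG-CXCR3-transfected HEK293T cells replated on poly-D-lysine. At 48 h, serum-free DMEM with compound (10 µM) or CXCL11 (100 nM) for 1 h at 37 °C. Cells fixed in 4% formaldehyde. Surface receptor detected with anti-FLAG antibody and peroxidase-conjugated anti-mouse IgG, o-phenylenediamine substrate, stopped with 1M H2SO4, absorbance at 492 nm.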

[15] = target: T1, C-X-C chemokine receptor type 3 (Homo sapiens); test: Positive allosteric modulation of ProLink2-tagged wild type CXCR3 (unknown origin) expressed in HEK293T cells assessed as beta-arrestin-2 recruitment incubated for 4 hrs by chemiluminescence-based microplate reader method relative to CXCL11; assay type: cell-based; settings: HEK-293T; summary of the method: as §3
[16] = target: T1, C-X-C chemokine receptor type 3 (Homo sapiens); test: Effect on CXCL11-induced beta-arrestin-2 recruitment to wild type CXCR3 (unknown origin) expressed in HEK293T cells at 10 to 1000 nM incubated for 4 hrs by chemiluminescence-based microplate reader method; assay type: cell-based; settings: HEK-293T

Row | inhibition [1] | inhibition [2] | inhibition [3] | inhibition [4] | Activity [5] | Efficacy [6] | Efficacy [7] | fold change (FC) [9] | inhibition [10] | pEC50 [11] | Activity [12] | pEC50 [13] | Activity [14] | Efficacy [15] | Activity [16] | Structure (SMILES) | Activity [8]
1 | inactive | inactive | inactive | inactive | inactive | 50% | inactive | 0.25 | inactive | inactive |  |  |  |  |  | COc1ccc(C(=O)CCC(=O)N2Cc3ccccc3C[C@H]2C(=O)NCCCC[C@H](NC(=O)OC(C)(C)C)C(=O)NCC(c2ccccc2)c2ccccc2)cc1 | Non-toxic
2 |  |  |  |  |  | 47% |  |  |  |  | 70% |  |  |  |  | CC(C)(C)OC(=O)NCCCC[C@H](NC(=O)[C@@H]1Cc2ccccc2CN1C(=O)CCC(=O)c1ccccc1)C(=O)NCC(c1ccccc1)c1ccccc1 | 
3 | inactive | inactive | inactive | inactive | Active | inactive | 30% | 0.25 | inactive |  |  | inactive | Active | 66% | inactive | CC(C)(C)OC(=O)N[C@@H](CCCCNC(=O)[C@@H]1Cc2ccccc2CN1C(=O)CCC(=O)c1ccccc1)C(=O)NCC(c1ccccc1)c1ccccc1 | Non-toxic
